pIC50: −log10 of the molar value. The source made the active and inactive calls. No cut-off for these calls is given here.
Columns and labels:
[1] = Cellular uptake in human HeLa cell around nucleus at 2 to 5 uM after 6 hrs by fluorescent microscopic analysis; type: ADME, cell-based
Outline: (§1)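 HeLa cells seeded on coverglass overnight, treated with 0, 2 or 5 μM for 6 h (DMSO control), fixed 10 min in 4% paraformaldehyde at room temperature. Bright-field images under visible light; NIR fluorescence by confocal microscopy with 633 nm excitation and 715–785 nm long-pass emission.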

HeLa [2] = test: Cell cycle arrest in human HeLa cells assessed as accumulation at S phase at 1 uM after 24 hrs by propidium iodide staining-based flow cytometric analysis (reference value: 12.2%); type: functional
Outline: (§2)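 HeLa cells (1 × 10^6, exponential growth) exposed to compound for 24 or 48 h; collected, fixed in ice-cold 70% ethanol, stored at 4°C, rinsed in PBS, stained with 40 μg/ml propidium iodide plus RNase A; DNA content by flow cytometry, cell-cycle subpopulations as percentages. Tested at 0.3, 1, 2.5 and 5 μM (24 h).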

[3] = Cellular uptake in human HeLa cell cytoplasmic vesicles at 2 to 5 uM after 6 hrs by bright field microscopic analysis; type: ADME, cell-based; outline: as §1
[4] = molecular target: Protein arginine N-methyltransferase 5 (Homo sapiens, UniProt O14744); test: Inhibition of His6X-tagged PRMT5 expressed in Escherichia coli BL21(DE3) cells using [14C]-S-adenosyl-L-methionine and histone H4 peptide after 8 mins by scintillation counting
HeLa [5] = test: Cell cycle arrest in human HeLa cells assessed as accumulation at S phase after 24 hrs by propidium iodide staining-based flow cytometric analysis (reference value: 12.2%); type: functional; outline: as §2
[6] = Cellular uptake in human HeLa cell nucleus at 2 to 5 uM after 6 hrs by fluorescent microscopic analysis; type: ADME, cell-based; outline: as §1
HeLa [7] = test: Induction of apoptosis in human HeLa cells assessed as increase in sub-G1 peak at 2.5 to 5 uM after 48 hrs by propidium iodide staining-based flow cytometric analysis; type: functional, cell-based; outline: as §2
[8] = molecular target: Protein arginine N-methyltransferase 3 (Homo sapiens, UniProt O60678); test: Inhibition of His6X-tagged PRMT3 expressed in Escherichia coli BL21(DE3) cells using [14C]-S-adenosyl-L-methionine and R4 peptide after 8 mins by scintillation counting
[9] = molecular target: Protein arginine N-methyltransferase 1 (Homo sapiens) (UniProt Q99873); details: 4 uM
[10] = Inhibition of His-tagged PRMT1 Y152A mutant expressed in Escherichia coli BL21(DE3) cells assessed as residual activity using [14C]-S-adenosyl-L-methionine and histone H4 peptide at 4 uM measured after 8 mins by scintillation counting
Outline: (§3)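 50 mM HEPES pH 8.0, 0.5 mM DTT, 1 mM EDTA, 50 mM NaCl, 30°C; 2 μM H4(1-20), 5 μM [14C]AdoMet, inhibitor preincubated 5 min, started with 0.05 μM enzyme, 8 min; P81 filter binding, scintillation.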

[11] = molecular target: Protein arginine N-methyltransferase 6 (Homo sapiens, UniProt Q96LA8); test: Inhibition of His6X-tagged PRMT6 expressed in Escherichia coli BL21(DE3) cells using [14C]-S-adenosyl-L-methionine and histone H3(1-31) peptide after 8 mins by scintillation counting
HeLa [12] = test: Cell cycle arrest in human HeLa cells assessed as accumulation at G1 phase at 1 uM after 24 hrs by propidium iodide staining-based flow cytometric analysis (reference value: 57.2%); type: functional; outline: as §2
[13] = Cellular uptake in human HeLa cell nucleus after 6 hrs by bright field microscopic analysis; type: ADME, cell-based; outline: as §1
HeLa [14] = test: Cell cycle arrest in human HeLa cells assessed as accumulation at G2/M phase at 1 uM after 24 hrs by propidium iodide staining-based flow cytometric analysis (reference value: 29.2%); type: functional; outline: as §2
[15] = Cellular uptake in human HeLa cell cytoplasmic vesicles at 2 to 5 uM after 6 hrs by fluorescent microscopic analysis; type: ADME, cell-based; outline: as §1
[16] = molecular target: Protein arginine N-methyltransferase 1 (Homo sapiens) (UniProt Q99873); test: Inhibition of His-tagged PRMT1 expressed in Escherichia coli BL21(DE3) cells assessed as residual activity using [14C]-S-adenosyl-L-methionine and histone H4 peptide at 100 uM after 8 mins by scintillation counting; outline: as §3

Chain of Protein arginine N-methyltransferase 1 (Homo sapiens) (Q99873 whole entry, looked up): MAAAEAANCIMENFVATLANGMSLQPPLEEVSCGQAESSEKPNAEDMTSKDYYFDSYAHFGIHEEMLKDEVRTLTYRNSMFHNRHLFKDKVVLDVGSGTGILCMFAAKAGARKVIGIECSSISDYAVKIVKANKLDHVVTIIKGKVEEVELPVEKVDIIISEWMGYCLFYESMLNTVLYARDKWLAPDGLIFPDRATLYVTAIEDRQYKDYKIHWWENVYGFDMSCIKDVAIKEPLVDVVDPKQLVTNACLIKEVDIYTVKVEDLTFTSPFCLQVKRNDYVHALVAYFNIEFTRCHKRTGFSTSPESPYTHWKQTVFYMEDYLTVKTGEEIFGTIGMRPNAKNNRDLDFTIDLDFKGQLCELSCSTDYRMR
Chain of Protein arginine N-methyltransferase 5 (O14744 whole entry): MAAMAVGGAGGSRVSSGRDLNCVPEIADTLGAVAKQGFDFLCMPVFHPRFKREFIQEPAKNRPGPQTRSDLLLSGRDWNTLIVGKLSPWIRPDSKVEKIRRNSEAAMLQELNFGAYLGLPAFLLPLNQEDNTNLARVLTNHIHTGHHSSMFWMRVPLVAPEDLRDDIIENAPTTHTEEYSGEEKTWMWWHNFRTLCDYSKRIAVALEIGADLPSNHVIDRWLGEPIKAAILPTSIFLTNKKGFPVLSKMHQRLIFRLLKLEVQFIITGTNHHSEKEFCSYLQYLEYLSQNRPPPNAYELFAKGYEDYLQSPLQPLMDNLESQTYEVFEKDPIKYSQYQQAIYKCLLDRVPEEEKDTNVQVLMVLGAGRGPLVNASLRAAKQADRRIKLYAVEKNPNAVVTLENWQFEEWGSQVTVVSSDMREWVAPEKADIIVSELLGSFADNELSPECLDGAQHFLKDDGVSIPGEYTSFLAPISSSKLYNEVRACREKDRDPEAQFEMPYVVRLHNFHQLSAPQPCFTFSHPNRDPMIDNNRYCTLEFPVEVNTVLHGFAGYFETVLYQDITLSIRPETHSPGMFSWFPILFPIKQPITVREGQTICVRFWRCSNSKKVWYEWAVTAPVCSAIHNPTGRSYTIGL
Chain of Protein arginine N-methyltransferase 3 (O60678 whole entry): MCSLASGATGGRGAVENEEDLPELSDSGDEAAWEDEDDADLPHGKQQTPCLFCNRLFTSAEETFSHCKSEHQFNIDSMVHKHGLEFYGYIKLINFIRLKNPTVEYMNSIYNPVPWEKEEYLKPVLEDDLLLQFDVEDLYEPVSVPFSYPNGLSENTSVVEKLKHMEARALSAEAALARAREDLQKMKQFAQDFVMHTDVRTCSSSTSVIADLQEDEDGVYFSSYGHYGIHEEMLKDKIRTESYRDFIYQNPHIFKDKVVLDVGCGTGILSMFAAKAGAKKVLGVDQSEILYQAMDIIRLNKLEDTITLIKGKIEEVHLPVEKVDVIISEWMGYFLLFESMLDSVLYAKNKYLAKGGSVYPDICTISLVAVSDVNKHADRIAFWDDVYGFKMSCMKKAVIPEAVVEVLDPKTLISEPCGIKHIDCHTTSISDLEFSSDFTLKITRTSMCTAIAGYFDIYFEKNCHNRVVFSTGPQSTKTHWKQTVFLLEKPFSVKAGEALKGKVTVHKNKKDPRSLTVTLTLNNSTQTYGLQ
Chain of Protein arginine N-methyltransferase 6 (Q96LA8 whole entry): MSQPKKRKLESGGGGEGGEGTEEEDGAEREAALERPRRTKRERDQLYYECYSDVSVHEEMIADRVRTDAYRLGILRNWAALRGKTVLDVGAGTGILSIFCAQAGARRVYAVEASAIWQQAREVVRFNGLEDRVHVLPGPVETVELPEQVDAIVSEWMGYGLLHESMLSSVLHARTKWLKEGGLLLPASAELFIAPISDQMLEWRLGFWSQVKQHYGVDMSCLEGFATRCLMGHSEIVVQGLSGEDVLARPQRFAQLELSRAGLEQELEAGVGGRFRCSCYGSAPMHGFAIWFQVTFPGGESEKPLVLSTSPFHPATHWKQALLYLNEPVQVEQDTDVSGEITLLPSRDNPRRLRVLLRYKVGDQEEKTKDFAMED

SMILES	Drug uptake [1]	Activity (HeLa [2]) [%]	Drug uptake [3]	pIC50 [4]	Activity (HeLa [5])	Drug uptake [6]	Activity (HeLa [7])	pIC50 [8]	inhibition [9] [%]	inhibition [10]	pIC50 [11]	Activity (HeLa [12]) [%]	Drug uptake [13]	Activity (HeLa [14]) [%]	Drug uptake [15]	Activity [16] [%]
CCn1/c(=C\C=C\C2=[N+](CC)c3cccc4cccc2c34)c2cccc3cccc1c32.[I-]	Active	56.5	Active	5.04	Active	Active	Active	5.08	92	Active	4.90	23.6	Dose-dependent effect	13.9	Active	
COc1ccc2c(c1)C(C)(C)C(/C=C/C=C/C=C1\N(C)c3ccc(OC)cc3C1(C)C)=[N+]2C																95
CN1\C(=C/C=C(Cl)/C=C/C2=[N+](C)c3ccccc3C2(C)C)C(C)(C)c2ccccc21																80

Source: ChEMBL document CHEMBL2046392, “Synthesis and evaluation of carbocyanine dyes as PRMT inhibitors and imaging agents” (Eur J Med Chem, 2012)
